# MC4R ag barr: human MC4R agonism via beta-arrestin | P32245 | U2OS MC4R beta-arrestin complementation, luminescence; percent of melanotan II response, DMSO zero | activation, % at 8.9 µM | actives 0.98% (n = 360,000) | AID 540308;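 active = activation above a per-plate cutoff, the mean activation of sample wells on that plate plus 3 SD, cut at about 8% in these data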
# MC4R antagonist: antagonists of human melanocortin 4 receptor (MC4R); AID 540295; actives 0.48% (n = 360,000); P32245; inhibition, % at 6.5 µM; MC4R-expressing cells, MTII-stimulated cAMP, LANCE TR-FRET;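 active = inhibition above its plate's cutoff, the mean of tested wells on that plate plus 3 SD, cut at about 29% in these data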;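 also: 0% = Melanotan II alone and 100% = Melanotan II plus saturating MCL0020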
#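 Assay system: U2OS-MC4R stable cell line; Also added: Melanotan II; Technique: Eu-cAMP/anti-cAMP TR-FRET, emission 671 nm; Times: 30-min compound, 1-h challenge, 1-h detection, room temperature.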
# GAA850 FXN act: frataxin GAA850 promoter activation; activation, % at 6 µM; actives 0.56% (n = 360,000); HEK293 lucGAA850 FXN promoter luciferase reporter, 24 h; percent of 10 µM SAHA response;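 active = activation above the average of all compounds screened plus 3 SD, cutoff fixed separately per campaign, cut at about 7.5% in these data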;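 also: 0% = DMSO wells and 100% = 10 µM SAHA wells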
# m5-HT2A agonist: activates the mouse 5-HT2A serotonin receptor. CHO-K1 mHTR2A beta-arrestin complementation, luminescence; percent of 30 µM serotonin response. activation, % at 7.6 µM. actives 0.66% (n = 360,000). P35363;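 active = activation above a run cutoff, the mean activation of all tested compounds plus 3 SD, cut at about 14% in these data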;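 also: 0% = plate median of compound wells and 100% = 30 µM serotonin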
# AHR act: human AHR activation; AHR-responsive luciferase reporter cells, luminescence; activation, % at 5 µM; actives 2.5% (n = 320,000); AID 2796; in the data active = activation above about 47%;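 also: 0% = vehicle wells and 100% = reference agonist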
# cAMP nonselect: nonselective cAMP signaling inhibitor, MC4R antagonist counter-screen | shares compounds with MC4R antagonist | parental U2OS, forskolin cAMP, LANCE TR-FRET | inhibition, % at 6.5 µM | actives 26% (n = 1,600);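 active = mean inhibition over triplicates above the low-control well mean plus 3 SD, set per campaign, cut at about 13% in these data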;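 also: signal is single emission at 671 nm which falls as cellular cAMP rises; 0% = forskolin-stimulated wells and 100% = buffer without forskolin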
# MC4R cAMP antag: human MC4R cAMP antagonism confirmation; shares compounds with MC4R antagonist; actives 27% (n = 1,600); inhibition, % at 6.5 µM; MC4R-expressing cells, MTII-stimulated cAMP, TR-FRET; in the data active = inhibition above about 29%;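 also: 0% = agonist stimulated wells alone and 100% = agonist stimulated wells plus saturating reference antagonist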
# * = called active by the depositor; / = no result shown. Only some compounds are listed: those with a hit (about 4.7% of all), similar ones and a draw of the others.
SMILES,MC4R ag barr,MC4R antagonist,GAA850 FXN act,m5-HT2A agonist,AHR act,cAMP nonselect,MC4R cAMP antag
Cc1noc(C)c1CSCC(=O)OCC(=O)Nc1ccc(OC(F)(F)F)cc1,1,-1,-1,-4,/,/,/
O=C(NCCN1CCC(Cc2ccccc2)CC1)C1CCCN(S(=O)(=O)c2cnc[nH]2)C1 (stereo not given),-1,0,-1,-7,-2,/,/
COC(=O)[C@@]12C[C@@H](CC(=O)N3CCCC3)C(=O)N(Cc3ccccc3)C1=CCC(C)(C)C2,/,/,/,-8,/,/,/
Cc1ccc2c(c1)c1c3n2CCN(CCC#N)C3CCC1 (stereo not given),1,-6,-1,7,/,/,/
Cc1nc(-c2cccc(NC(=O)c3ccc(Cl)c(S(=O)(=O)N4CCCC4)c3)c2)cs1,-1,31*,-2,-3,/,4,-12
O=c1c2cc(Cl)ccc2[nH]c(=S)n1Cc1ccco1,5,19,-1,-3,37,/,/
COC(=O)c1sc(N2C(=O)C(O)=C(C(=O)c3ccc(C)o3)C2c2ccc(OC)c(OC)c2)nc1C (stereo not given),-3,188*,4,-2,/,0,-16
CC1=NOC(=O)/C1=C\c1ccc(-c2ccccc2Br)o1,-3,62*,2,-2,/,9,11
O=C1C2C(c3ccccc3)(C(=O)N1c1ccc(Cl)cc1)C2(c1ccccc1)c1ccccc1 (stereo not given),1,38*,-2,7,2,-7,-6
COc1ccccc1NC(=O)c1ccc(COc2ccccc2OC)o1,3,1,4,-7,28,/,/
CCN(C[C@H]1N[C@@](Cc2ccccc2)(C(=O)OC)[C@H]2C(=O)N(Cc3ccccc3)C(=O)[C@@H]12)S(=O)(=O)c1ccc(C(F)(F)F)cc1,3,38*,-7,-3,-1,1,1
CCCCn1c(N)c(N(CCC(C)C)C(=O)CCCc2nc3ccccc3s2)c(=O)[nH]c1=O,-2,30*,-2,0,4,4,15
CCN(c1ccccc1)S(=O)(=O)c1ccc(NC(=O)c2nc(S(C)(=O)=O)ncc2Cl)cc1,-3,60*,-4,-9,-3,24*,46*
COc1ccc(CC(=O)Nc2ccc(-c3noc(-c4cc(OC)c(OC)c(OC)c4)n3)cc2)cc1,5,-4,0,0,5,/,/
O=C1CC(SC(=S)C2CCCC2=O)C(=O)N1 (stereo not given),1,-3,2,2,/,/,/
Cc1cc(C)n(-c2nc(N(c3ccccc3)c3ccccc3)nc(-n3nc(C)cc3C)n2)n1,4,62*,1,0,-1,3,-7
CCN(CC)Cc1c(C(=O)N/N=C/c2cccc3ccccc23)nnn1-c1nonc1N,2,8,1,-11,2,/,/
O=C1OC(O)c2cccc3cccc1c23 (stereo not given),-3,7,1,3,/,/,/
O=C1/C(=C/c2ccccc2)CCc2ccc(Cl)nc21,-3,13,-1,-3,/,/,/
CC(=O)Oc1ccc(/C(C)=N\N2CCN(Cc3ccc(Cl)cc3)CC2)cc1,0,-2,1,-1,1,/,/
C[C@H](CO)N1C[C@H](C)[C@@H](CN(C)C(=O)Nc2ccc3c(c2)OCO3)Oc2c(NC(=O)Nc3ccc(C(F)(F)F)cc3)cccc2C1=O,-1,56*,-9,5,1,-2,30*
O=S(=O)(c1cccc(F)c1)N1CCN(Cc2cc3c(cc2Br)OCCO3)CC1,-1,7,1,2,1,/,/
COc1ccccc1CNCc1cc(OC)c(OC)c(OC)c1,-1,30*,1,-1,-1,0,-7
CCOc1ccc(CCNC(=O)CCS(=O)(=O)c2ccc(Br)cc2)cc1OCC,1,29*,0,2,2,0,10
Cc1onc(-c2c(F)cccc2Cl)c1C(=O)Nc1nnc(C(F)(F)F)s1,-4,48*,1,7,31,36*,74*
COc1cccc(NC(=O)CN(C)C(=O)CSc2ncnc3sc(C)c(C)c23)c1,1,10,-2,-1,16,/,/
